Assay results taken from PMC12059896 (ACS Omega, 2025).

Experiments:
[1] = tested on: LNCaP cells; experiment: XTT cytotoxicity assay in LNCaP cells; assay type: cell-based; conditions: 24 h and 72 h, n = 4 (Figures 6, 7)
Method in brief: (§1)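 Cells kept in RPMI with 10% FBS and 1% penicillin–streptomycin at 37 °C, 5% CO2. Seeded at 6 × 10^3 (LNCaP) or 3 × 10^3 (PC-3) per well, attached 24 h, then exposed to free drugs or leucine-coupled drugs. At 24 and 72 h, XTT added for 3 h at 37 °C; absorbance read at 450 nm. Controls: 0.05% DMSO and medium alone. Mean ± SD, n = 4.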

[2] = tested on: PC-3 cells; experiment: XTT cytotoxicity assay in PC-3 cells; assay type: cell-based; conditions: 24 h and 72 h, n = 4 (Figures 6, 7)
Method in brief: as §1

[3] = cited from earlier work
[4] = tested on: PC-3 cells; conditions: PC-3 cells do not express PSA; ref 10 (Bakthavatsalam et al. 2020); cited from earlier work

Compound: COC1C(=O)C2(C)C(OC)CC3OCC3(OC(C)=O)C2C(OC(=O)c2ccccc2)C2(O)CC(OC(=O)C(OC(=O)C(N)CC(C)C)C(NC(=O)OC(C)(C)C)c3ccccc3)C(C)=C1C2(C)C [L-cabazitaxel, NH2-Leu-Cabazitaxel]
- cytotoxicity of drug compared with its leucine conjugate, LNCaP [1]: comparable cytotoxicity
- cytotoxicity of drug compared with its leucine conjugate, PC-3 [2]: comparable cytotoxicity

Compound: CO[C@H]1C(=O)[C@]2(C)[C@@H](OC)C[C@H]3OC[C@@]3(OC(C)=O)[C@H]2[C@H](OC(=O)c2ccccc2)[C@]2(O)C[C@H](OC(=O)[C@H](O)[C@@H](NC(=O)OC(C)(C)C)c3ccccc3)C(C)=C1C2(C)C [cabazitaxel]
- cytotoxicity of drug compared with its leucine conjugate, LNCaP [1]: comparable cytotoxicity
- cytotoxicity of drug compared with its leucine conjugate, PC-3 [2]: comparable cytotoxicity

Compound: CCc1c2c(nc3ccc(O)cc13)-c1cc3c(c(=O)n1C2)COC(=O)C3(CC)OC(=O)C(N)CC(C)C (stereo not shown) [L–SN–38, NH2-Leu–SN–38]
- cytotoxicity of drug compared with its leucine conjugate, LNCaP [1]: comparable cytotoxicity
- cytotoxicity of drug compared with its leucine conjugate, PC-3 [2]: comparable cytotoxicity

Compound: CCc1c2c(nc3ccc(O)cc13)-c1cc3c(c(=O)n1C2)COC(=O)[C@]3(O)CC [SN-38, 7-Ethyl-10-hydroxycamptothecin]
- cytotoxicity of drug compared with its leucine conjugate, LNCaP [1]: comparable cytotoxicity
- cytotoxicity of drug compared with its leucine conjugate, PC-3 [2]: comparable cytotoxicity
- potency relative to CPT-11 in inducing antitumor activity [3]: 100- to 1000 fold

Compound: Ac-HSSKLQL-PAB-dithiocarbamate
- cytotoxicity in PC-3 cells [4]: demonstrated cytotoxicity in PC-3 cells
